Compounds with a hit are over-represented: about 2.7% of the library has one in this group of screens.
PAD4 inh: blocks human protein arginine deiminase 4. Q9UM07. recombinant PAD4, RCA probe fluorescence polarization. inhibition, % at 6.36 µM. 330,000 compounds, 0.41% hits. AID 485272;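 active = percent inhibition above a cutoff equal to the mean of all tested compounds plus 3 SD, cut at about 15% in these data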;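 also: 0% = PAD4 with RCA probe and DMSO and 100% = probe without PAD4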
Target sequence (Q9UM07 whole entry, looked up): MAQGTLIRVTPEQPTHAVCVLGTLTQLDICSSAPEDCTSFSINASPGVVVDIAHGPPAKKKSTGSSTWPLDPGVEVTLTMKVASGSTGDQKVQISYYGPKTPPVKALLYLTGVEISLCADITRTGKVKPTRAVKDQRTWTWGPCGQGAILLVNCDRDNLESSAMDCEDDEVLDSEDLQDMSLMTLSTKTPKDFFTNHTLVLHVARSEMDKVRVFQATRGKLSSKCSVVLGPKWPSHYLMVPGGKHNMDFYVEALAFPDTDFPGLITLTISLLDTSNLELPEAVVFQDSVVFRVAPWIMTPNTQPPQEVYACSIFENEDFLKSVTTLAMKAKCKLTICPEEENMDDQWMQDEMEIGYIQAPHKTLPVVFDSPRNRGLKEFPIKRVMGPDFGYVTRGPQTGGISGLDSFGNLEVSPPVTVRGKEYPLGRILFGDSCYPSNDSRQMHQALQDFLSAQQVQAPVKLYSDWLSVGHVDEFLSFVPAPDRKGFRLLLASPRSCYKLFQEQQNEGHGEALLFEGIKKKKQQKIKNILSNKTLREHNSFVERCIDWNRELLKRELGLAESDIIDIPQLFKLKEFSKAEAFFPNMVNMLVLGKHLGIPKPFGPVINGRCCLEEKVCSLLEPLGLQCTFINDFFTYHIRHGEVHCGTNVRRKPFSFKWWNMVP
RBBP9 inh: inhibitors of human serine hydrolase RBBP9. recombinant RBBP9, FP-Rh probe fluorescence polarization. inhibition, % at 7.94 µM. 220,000 compounds, 0.2% hits. AID 1515;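 active = inhibition above the campaign mean of all tested compounds plus 3 SD, cut at about 14% in these data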;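 also: plate controls were DMSO wells with RBBP9 for no effect and wells lacking RBBP9 protein for full effect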
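Test system – recombinant human RBBP9 · Input – RBBP9 2.5 µM in dispensing solution, pre-mixing · Medium – Tris buffer pH 8.0, NaCl, Pluronic · Schedule – preincubation 30 min plus labeling 45 min at 25 °C · Measured by – fluorescence polarization · Measure – % inhibition · Controls – DMSO and no-protein wells · Replicates – one well per compound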
PRMT1 FP inh: inhibitors of human PRMT1. Q99873. recombinant PRMT1, activity-based probe fluorescence polarization. inhibition, % at 2.79 µM. 370,000 compounds, 1.3% hits. AID 652257;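 active = inhibition above about 21% made by adding two undisclosed values, limit read from the data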
GSTO1 counter: GSTO1 inhibition, counter-screen for RBBP9 inhibitors; inhibition, % at 5.96 µM; AID 1974; P78417; 300,000 compounds, 1.1% hits; recombinant GSTO1, activity-based probe fluorescence polarization;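 active = inhibition above the campaign mean inhibition plus 3 SD, cut at about 35% in these data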;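 also: 0% = GSTO1-1 with DMSO and 100% = wells lacking GSTO1-1 enzyme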
SIAE inh: inhibitors of human sialic acid acetylesterase SIAE; Q9HAT2; SIAE FP-Rh probe binding, fluorescence polarization; inhibition, % at 9.66 µM; 370,000 compounds, 0.69% hits; AID 1053197;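 active = inhibition above a cutoff: mean of compounds within the control limits plus 3 SD of those, cut at about 17% in these data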;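 also: 0% = plate median of compound wells and 100% = probe without SIAE protein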
GSTO1 inh conf: confirmation of human GSTO1 inhibitors | shares compounds with GSTO1 counter | recombinant GSTO1, probe fluorescence polarization | inhibition, % at 5.96 µM | 2,400 compounds, 54% hits;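 active = inhibition above the primary screen's cutoff, its mean inhibition plus 3 SD, cut at about 35% in these data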;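 also: loss of polarization as inhibitors block binding of rhodamine sulfonate ester activity probe; 0% = GSTO1 with DMSO and 100% = wells lacking GSTO1 enzyme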
GSTO1 ABPP inh: inhibitors of recombinant human GSTO1. shares compounds with GSTO1 counter. gel ABPP SE-Rh probe fluorescence. inhibition, % at 1 µM. 130 compounds, 30% hits. AID 463110;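 active = inhibition of the enzyme GSTO1 above about 75%, limit read from the data; inactive = inhibition below that limit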
The depositor's hits bear a star; / = no result shown.

SMILES	PAD4 inh	RBBP9 inh	PRMT1 FP inh	GSTO1 counter	SIAE inh	GSTO1 inh conf	others
COC(=O)CC1=NN(c2ccc(OC)cc2)C(=O)C1	-12.4	-9.8	2.2	20.9	10.3	/
CCCCNC(=O)CC1SC(=NCC)N(CC)C1=O (centres undefined)	0.1	-8.3	3.7	0.7	7.8	/
CCOc1ccc(NC(=O)C(c2ccccn2)N(C(=O)CCl)c2ccc(OCC)cc2)cc1 (centres undefined)	-7.8	-2.1	/	43.0*	/	9.6
CC(NC(=O)C1CC1)C(c1cccs1)N1CCOCC1 (centres undefined)	-3.3	11.7	-1.0	85.0*	7.0	7.2
Cc1cc2nc(CCl)cc(=O)n2[nH]1	2.7	-0.1	-2.3	103.8*	3.9	92.7*	GSTO1 ABPP inh=54.0
CCc1cc(C(=O)N=Nc2c(O)[nH]c3c(Br)cc(Br)cc23)c2ccccc2n1	-11.8	-4.4	0.5	74.8*	9.8	20.1
COc1cccc(NC(=O)CC2(CC(=O)O)CCCC2)c1	0.2	-3.6	1.6	-8.3	2.0	/
Cc1ccc2nc(SCC(=O)Nc3ccccc3F)nc(=O)n2c1	-0.8	/	2.2	1.9	3.7	/
O=C(O)C1Nc2ccc(OC(F)(F)F)cc2C2C=CCC12 (centres undefined)	1.1	/	/	48.2*	/	19.0
CN1CCC(NC(=O)c2cccc(Oc3ccccc3)c2)CC1	-1.5	/	-0.2	63.5*	3.8	5.9
O=C(CSc1nnc(-c2ccco2)c(-c2ccco2)n1)c1ccccc1	-3.2	-9.2	64.9*	43.8*	10.4	17.7
CCOC(=O)C1=C(Cc2ccc(F)cc2)C(=O)c2ccccc2C1=O	-37.0	-4.2	78.6*	38.0*	-12.4	3.5
Cc1ccc(NC(=O)CCl)c(C)c1	1.8	-4.9	8.2	82.0*	1.3	90.7*
O=C(CCN1C(=O)/C(=C/c2cccs2)SC1=S)Nc1cccc(C(=O)O)c1	1.4	/	0.7	13.3	-6.9	/
CC(C)[C@H](NC(=O)c1ccccc1)C(=O)OCC(=O)c1ccccc1F	-1.6	-7.3	2.0	3.7	-4.6	/
CCc1ccc(NC(=O)Cn2c3[n+](c4c(F)c(F)ccc42)CCCCC3)cc1	-2.6	-5.2	-0.4	77.5*	-0.4	88.7*
O=C(CCl)N1N=C(c2ccco2)CC1c1ccco1 (centres undefined)	-0.5	/	38.1*	89.6*	7.6	97.0*
N#Cc1ccccc1CSc1nnc(Cc2ccccc2)o1	-3.7	-4.1	1.4	9.6	-10.4	/
COc1ccc(Oc2ccc(C(F)(F)F)cc2NC(=O)CC(CC(=O)O)c2ccccc2)cc1 (centres undefined)	4.5	/	0.0	43.5*	-14.6	2.2
CCN(CC)c1ccc2c(C)c(CO)c(=O)oc2c1	-0.9	-3.6	-0.6	5.2	3.6	/
O=C(CSc1nnc(CNC(=O)c2ccccc2)o1)Nc1ccc2c(c1)OCCO2	1.1	/	1.0	0.5	2.2	/
COC(C[C@@H]1O[C@H]1[C@H](O)[C@@H](C)OCc1ccccc1)OC	1.4	/	/	39.8*	/	6.5
N/C(CC1CC1(Cl)Cl)=N\OC(=O)c1ccccc1 (centres undefined)	-2.4	0.2	-0.8	-5.6	-5.6	/
Cc1nnc(NC(=O)c2cc(-c3ccco3)nc3ccccc23)s1	-8.4	/	17.9	39.8*	-1.7	10.5
O=C(CN1C(=O)CSc2ccc(S(=O)(=O)N3CCOCC3)cc21)NCc1ccc(F)cc1	1.4	/	-1.0	-1.9	-4.9	/
SMILES	PAD4 inh	RBBP9 inh	PRMT1 FP inh	GSTO1 counter	SIAE inh	GSTO1 inh conf	others
Cc1sc2nc(CSc3nnnn3-c3ccc(Cl)cc3)[nH]c(=O)c2c1C	-2.2	-3.9	1.9	2.1	-51.2	/
O=S(=O)(Nc1cc2nc3ccccc3nc2n1Cc1ccccc1)c1ccc(Cl)cc1	72.3*	-2.7	2.2	73.2*	30.1*	91.7*
O=C(O)CN1C(=O)/C(=C\c2cccc(OCc3ccccc3)c2)SC1=S	1.1	/	30.1*	40.0*	0.7	30.4
O=C(CCN1CCN(c2ccccc2)CC1)Nc1ccc(OCc2ccccc2)cc1	0.8	-3.0	0.8	2.4	9.1	/
CCN(CC)CCCNC1=C(Cl)C(=O)c2ccccc2C1=O	-9.8	-8.2	2.0	65.6*	0.2	47.0*
CCCN(C(=O)CCl)C1=CCCCC1	-3.6	-3.4	-3.3	38.2*	5.5	57.9*	GSTO1 ABPP inh=63.0
Nc1cc(Nc2ccccc2)ccn1	-3.4	/	-1.9	/	6.4	/
CCOc1ccc(C=NNc2ccc(S(=O)(=O)Nc3ccccc3C(=O)O)cc2[N+](=O)[O-])cc1OC	4.3	/	/	/	/	/
O=C1CN(c2ccccc2)C(=S)N1C(=O)c1ccccc1	-6.2	/	4.9	-6.2	-2.0	/
COc1ccc(-c2c(C(F)(F)F)nn(C)c2NC(=O)c2ccco2)cc1	3.3	-2.5	1.1	15.3	11.4	/
O=C(O)c1cccc(Cn2c(Cl)c(/C=N/Nc3ccccc3)sc2=O)c1	2.9	-10.4	/	50.0*	/	64.5*
CN(C)CCNC(=O)C(=O)Nc1cc2c3c(c1)CCC(=O)N3CCC2	1.8	/	3.2	11.4	2.6	/
Cc1cc(C)c2c(=O)[nH]n(C3CC(C)N(C)CC3C)c2n1 (centres undefined)	-1.7	-7.5	-3.7	-2.5	1.1	/
COc1ccccc1C=CC(=O)C=Cc1ccccc1OC	/	/	3.6	/	-7.0	/
O=C(c1cccs1)[C@@H]1[C@@H]2C(=O)N(Cc3ccc4c(c3)OCO4)C(=O)[C@@H]2C2c3ccccc3C=CN21 (some centres undefined)	0.8	-5.4	/	37.5*	/	7.6
O=C1CCCC(O)=C1C=Nc1ccc(O)cc1	-7.4	-1.7	-0.8	60.1*	1.2	2.4
CC1=NN(c2ccccc2)C(=O)/C1=C\N(O)c1ccccc1	-11.4	/	2.3	47.6*	1.0	40.6*
COc1ccc(NC(=O)CN(C)C(=O)c2cc3c(s2)CCC3)cc1	-3.6	/	/	59.1*	/	16.6
CC1=C(CC(=O)c2ccc(Cl)cc2)C(=O)c2ccccc2C1=O	-8.9	3.5	4.9	44.5*	-15.0	13.8
Cc1ccc(-c2nc(C(=O)NCCCN3CCOCC3)cc3c2[nH]c2ccccc23)cc1	-7.2	/	-4.9	-27.9	-19.8	/
O=C(NN1C(=O)c2ccccc2NC1c1ccc([N+](=O)[O-])o1)c1ccccc1 (centres undefined)	-4.9	0.8	1.8	44.1*	6.5	6.2

Screens (PubChem)
